The text below walks through data of ChEMBL document CHEMBL1157729, “Structure-activity relationship and mechanism of action studies of manzamine analogues for the control of neuroinflammation and cerebral infections” (J Med Chem, 2010).

In brackets after ≈: the same amount, converted by molar mass. Activity calls are given as the source filed them. No cut-off for these calls is given here.

In data set [1] the test system is HeLa. As to the kind of experiment: Cell cycle arrest in human HeLa cells assessed as increase in G0/G1 phase accumulation at 20 uM after 24 hrs by FACS analysis. In kind it is functional.
The subject of data set [2] is Mycobacterium intracellulare. As to the kind of experiment: Antimycobacterial activity against Mycobacterium intracellular ATCC 23068. The format is functional, organism-based. The essentials:
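Modified Franzblau method; samples serially diluted in 20% DMSO/saline, tested in duplicate; inoculum set by OD630; fluorescence read at 544ex/590em before and after incubation; ciprofloxacin drug control.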

Data set [3] concerns HeLa. As to the kind of experiment: Cell cycle arrest in human HeLa cells assessed as increase in G0/G1 phase accumulation at 10 uM after 24 hrs by FACS analysis. The format is functional. On the technique in general: A flow cytometer gives signals particle by particle.
Data set [4] deals with HeLa. As to the kind of experiment: Cell cycle arrest in human HeLa cells assessed as increase in G0/G1 phase accumulation at 5 uM after 24 hrs by FACS analysis. The format is functional.
Data set [5] deals with HeLa. As to the kind of experiment: Cytotoxicity against human HeLa cells after 48 hrs by trypan blue exclusion assay. The format is functional.
Data set [6] relates to Mycobacterium tuberculosis. The experiment in a line: Antimycobacterial activity against Mycobacterium tuberculosis H37Rv. In kind it is functional, organism-based.
Another data set has as its system Candida albicans. The experiment in a line: Antifungal activity against Candida albicans ATCC 90028. In kind it is functional, organism-based. The gist of the method: (§1)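 Broth microdilution per modified CLSI method; samples serially diluted in 20% DMSO/saline, tested in duplicate; inocula set by OD630 of suspensions in incubation broth; growth read at 630 nm before and after incubation; amphotericin B drug control.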

The test system of data set [7] is HeLa. The experiment in a line: Cell cycle arrest in human HeLa cells assessed as increase in G0/G1 phase accumulation at 3 uM after 24 hrs by FACS analysis. The format is functional.
In data set [8] the test system is HeLa. As to the kind of experiment: Cell cycle arrest in human HeLa cells assessed as decrease in G2/M phase accumulation at 20 uM after 24 hrs by FACS analysis. The format is functional. Details: scale not given: the % may be the effect or the level left.
A further data set concerns Cryptococcus neoformans. The experiment in a line: Antifungal activity against Cryptococcus neoformans ATCC 90113. In kind it is functional, organism-based. The essentials: as §1
Data set [9] relates to HeLa. As to the kind of experiment: Cell cycle arrest in human HeLa cells assessed as increase in S phase accumulation at 10 uM after 24 hrs by FACS analysis. In kind it is functional.
Data set [10] can be described thus: Antineuroinflammatory activity in LPS-stimulated rat neonatal microglia assessed as drug level causing 50% PMA-induced LDH release preincubated 15 mins prior to PMA challenge measured after 70 mins. In kind it is functional. The essentials: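 Neonatal rat microglia (2 × 10^5/well) primed with E. coli LPS 0.3 ng/mL for 17 h at 35.9 °C, washed with HBSS, given compound (0.01–10 μM) or DMSO 15 min, then PMA 1 μM; LDH read spectrophotometrically after 70 min; LDH50 relative to Triton X-100 (0.1%) release; duplicates.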

The subject of data set [11] is HeLa. The experiment in a line: Cell cycle arrest in human HeLa cells assessed as increase in S phase accumulation at 20 uM after 24 hrs by FACS analysis. In kind it is functional.
The subject of data set [12] is HeLa. The experiment in a line: Cell cycle arrest in human HeLa cells assessed as increase in S phase accumulation at 3 uM after 24 hrs by FACS analysis. The format is functional.
The nature of data set [13]: (§2) Antineuroinflammatory activity in LPS-stimulated rat neonatal microglia assessed as inhibition of PMA-induced TXB2 production preincubated 15 mins prior to PMA challenge measured after 70 mins. In kind it is functional, cell-based.
The subject of data set [14] is HeLa. The experiment in a line: Cell cycle arrest in human HeLa cells assessed as decrease in G2/M phase accumulation at 5 uM after 24 hrs by FACS analysis. The format is functional. Details: scale not given: the % may be the effect or the level left.
Data set [15] deals with Plasmodium falciparum. The experiment in a line: Antiplasmodial activity against chloroquine-resistant Plasmodium falciparum W2 after 72 hrs by LDH assay. The format is functional, organism-based. The note with it: Plasmodium falciparum, W2, 72 h; read-out: IC50.
Data set [16] concerns HeLa. The experiment in a line: Cell cycle arrest in human HeLa cells assessed as decrease in G2/M phase accumulation at 3 uM after 24 hrs by FACS analysis. In kind it is functional. Details: scale not given: the % may be the effect or the level left.
In data set [17] the test system is HeLa. The experiment in a line: Cell cycle arrest in human HeLa cells assessed as decrease in G2/M phase accumulation at 10 uM after 24 hrs by FACS analysis. Details: scale not given: the % may be the effect or the level left. In kind it is functional.
Data set [18] relates to Plasmodium falciparum. The experiment in a line: Antiplasmodial activity against chloroquine-sensitive Plasmodium falciparum D6 after 72 hrs by LDH assay. The format is functional, organism-based. The note with it: Plasmodium falciparum, D6, 72 h; read-out: IC50.
A short description of data set [19]: (§3) Antineuroinflammatory activity in LPS-stimulated rat neonatal microglia assessed as inhibition of PMA-induced superoxide anion production preincubated 15 mins prior to PMA challenge measured after 70 mins. In kind it is functional, cell-based.
The test system of data set [20] is HeLa. As to the kind of experiment: Cell cycle arrest in human HeLa cells assessed as increase in S phase accumulation at 5 uM after 24 hrs by FACS analysis. The format is functional.
A further data set has as its system Vero. The experiment in a line: Cytotoxicity against african green monkey Vero cells after 48 hrs by neutral red assay. In kind it is cell-based. The note with it: chlorocebus sabaeus. The essentials: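 Vero cells seeded at 25,000/well and grown 24 h, then exposed to serially diluted samples for 48 h. Viable cells measured by neutral red assay, with doxorubicin as positive control. IC50 taken from dose-response curves.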

Data set [21] concerns Mycobacterium intracellulare. The experiment in a line: Ratio of IC50 for drug to ciprofloxacin against Mycobacterium intracellular ATCC 23068. In kind it is functional.
The next data set has as its system MDCK. As to the kind of experiment: Apparent permeability across apical to basolateral side of MDCK cells expressing MDR. In kind it is ADME, cell-based, Canis lupus familiaris. The note with it: dog. The gist of the method: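 MDR-MDCK cells (passage 12-40) seeded at 75,000 cells/cm2 and grown 8 days on Transwell inserts to a monolayer. Bidirectional transport over 2 h in HBSS pH 7.4 with test substance at 50 μM and caffeine (5 μM) as standard. Donor and receiver samples quantified by LC-MS. Cumulative amount transported plotted against time to derive apparent permeability.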

The test system of data set [22] is Microglia. The description is as §2. In kind it is functional, cell-based.
Data set [23] concerns Microglia. The data set is described as §3. In kind it is functional, cell-based.
Data set [24] concerns Plasmodium berghei. As to the kind of experiment: Antiplasmodial activity against Plasmodium berghei NK65 infected in Swiss Webster mice (Mus musculus) assessed as survivability at 10 mg/kg, intraperitoneally administered 1 day after infection for 3 days measured after 28 days post infection. In kind it is functional, organism-based. Details: dose 10 mg/kg.
The target in data set [25] is T1, Tubulin (Sus scrofa) (UniProt P02554+P02550). As to the kind of experiment: Inhibition of pig brain tubulin polymerization after 30 to 60 mins in presence of GTP and glutamate by turbidimetry.
T1 sequence (P02550 whole entry, looked up): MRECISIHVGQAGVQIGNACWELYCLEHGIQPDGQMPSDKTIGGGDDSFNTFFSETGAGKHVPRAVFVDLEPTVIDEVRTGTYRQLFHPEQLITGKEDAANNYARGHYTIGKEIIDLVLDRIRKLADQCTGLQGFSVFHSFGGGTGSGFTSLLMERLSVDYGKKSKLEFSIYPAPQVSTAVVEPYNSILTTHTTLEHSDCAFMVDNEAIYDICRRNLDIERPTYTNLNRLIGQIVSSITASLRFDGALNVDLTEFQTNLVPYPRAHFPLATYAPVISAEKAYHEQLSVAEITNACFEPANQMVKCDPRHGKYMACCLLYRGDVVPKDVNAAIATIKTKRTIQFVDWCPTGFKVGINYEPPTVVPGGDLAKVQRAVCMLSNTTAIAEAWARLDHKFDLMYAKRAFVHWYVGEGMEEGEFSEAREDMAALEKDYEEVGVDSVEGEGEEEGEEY
T1 sequence (P02554 whole entry, looked up): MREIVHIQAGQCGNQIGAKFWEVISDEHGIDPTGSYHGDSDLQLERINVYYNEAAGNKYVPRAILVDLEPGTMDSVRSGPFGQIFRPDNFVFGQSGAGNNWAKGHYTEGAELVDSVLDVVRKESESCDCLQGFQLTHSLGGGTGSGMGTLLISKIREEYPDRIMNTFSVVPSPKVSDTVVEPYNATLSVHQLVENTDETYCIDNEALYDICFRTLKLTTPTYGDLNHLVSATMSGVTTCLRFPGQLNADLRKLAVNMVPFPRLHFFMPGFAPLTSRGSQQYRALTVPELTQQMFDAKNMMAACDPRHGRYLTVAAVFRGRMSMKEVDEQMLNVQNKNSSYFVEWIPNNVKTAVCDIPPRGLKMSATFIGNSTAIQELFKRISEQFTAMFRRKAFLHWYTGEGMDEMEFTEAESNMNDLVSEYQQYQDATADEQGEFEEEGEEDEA
For data set [26], the target named is T1, Tubulin (Sus scrofa). As to the kind of experiment: Inhibition of pig brain tubulin polymerization up to 30 mins by turbidimetry.
Data set [27] relates to Plasmodium berghei. As to the kind of experiment: Antiplasmodial activity against Plasmodium berghei NK65 infected in Swiss Webster mice (Mus musculus) assessed as parasitaemia cure at 10 mg/kg, intraperitoneally administered 1 day after infection measured after 28 days post infection. In kind it is functional.

The term IC50 denotes the concentration needed to halve the response being measured. As a reminder, the MIC is the lowest concentration found to suppress growth. `CC(C)Cn1c2ccccc2c2ccnc(C3=C[C@@]4(O)CC/C=C\CCCCN5CC[C@@H]3[C@]3(C[C@@H]6/C=C\CCCCN6[C@H]34)C5)c21` [9-N-ISOBUTYLMANZAMINE A]: the Activity was 52.3% in the data set on HeLa [1]; 51.1% in the data set with HeLa [3]; 54.9% with HeLa [4]; over 30 µg/mL with HeLa [5]; 54.2% in the data set with HeLa [7]; 17.4% with HeLa [8]. In addition, the Activity with HeLa [9] is 19.5%; in [10], over 10 µM; in the data set with HeLa [11], 19.1%; in the data set with HeLa [12], 16.6%; in the data set with HeLa [14], 17.8%; in the data set on HeLa [16], 19.2%. Besides, the Activity is recorded as 17% in the data set with HeLa [17] and 16.4% with HeLa [20]. The 50% inhibitory concentration (IC50) is 1 µg/mL (≈ 1.65 µM) in data set [2]; 10 µg/mL (≈ 16.5 µM) with Candida albicans; 3 µg/mL (≈ 4.96 µM) in the data set on Cryptococcus neoformans; over 10 µM in [13]; 0.078 µg/mL (≈ 0.129 µM) with Plasmodium falciparum [15]; 0.039 µg/mL (≈ 0.0645 µM) in the data set on Plasmodium falciparum [18]. In addition, the IC50 in data set [19] worked out at 5.7 µM; in the data set on Vero, 0.4 µg/mL (≈ 0.661 µM). In data set [6], this compound showed an MIC of 4.6 µg/mL (≈ 7.6 µM).
Turning to `COC(=O)C1Cc2c([nH]c3ccccc23)C(C2=C[C@@]3(O)CC/C=C\CCCCN4CC[C@@H]2[C@]2(C[C@@H]5/C=C\CCCCN5[C@H]23)C4)N1` (some centres undefined), the concentration for half-maximal inhibition (IC50) was 0.06 µg/mL (≈ 0.0982 µM) in data set [2]; over 20 µg/mL with Candida albicans; 3.5 µg/mL (≈ 5.73 µM) with Cryptococcus neoformans; 4.9 µM in data set [13]; 0.17 µg/mL (≈ 0.278 µM) in the data set on Plasmodium falciparum [15]; 0.1 µg/mL (≈ 0.164 µM) with Plasmodium falciparum [18]. Besides, the IC50 in data set [19] is 8.6 µM; in the data set on Vero, 1 µg/mL (≈ 1.64 µM). In [6], this compound came in with an MIC of over 64 µg/mL. Moreover, the Activity in data set [10] was 5 µM. Further, the “Ratio IC50” value in data set [21] amounted to 5.
Broadly, the Papp is a coefficient for how fast a substance crosses the barrier. As for `Cl.O[C@]12C=C(c3nccc4c3[nH]c3ccccc34)[C@@H]3CCN(CCCC/C=C\CC1)C[C@@]31C[C@@H]3/C=C\CCCCN3[C@H]12` [MANZAMINE A HCL], in the data set with MDCK, the Papp was 1.9 ×10⁻⁶ cm/s.
For `O[C@]12C=C(c3nccc4c3[nH]c3ccccc34)[C@@H]3CCN(CCCCCCCC1)C[C@@]31C[C@@H]3CCCCCCN3[C@H]12` [TETRAHYDROMANZAMINE A], the IC50 in data set [2] was 0.45 µg/mL (≈ 0.814 µM); in the data set with Candida albicans it was 7.5 µg/mL (≈ 13.6 µM); in the data set on Cryptococcus neoformans, 0.9 µg/mL (≈ 1.63 µM); in [13] it was over 10 µM; with Plasmodium falciparum [15], 1.5 µg/mL (≈ 2.71 µM); in data set [19], over 10 µM. This compound also showed an MIC in data set [6] of 50 µg/mL (≈ 90.4 µM). Moreover, in data set [10], the Activity is over 10 µM. The outcome in the data set on Microglia [22] and with Microglia [23] was inactive.
In the case of `O[C@]12C=C(c3nccc4c3[nH]c3ccccc34)[C@@H]3CCN(CCCC/C=C\CC1)C[C@@]31C[C@@H]3/C=C\CCCCN3[C@H]12`, the inhibition entry in the data set on Plasmodium berghei [24], at Tubulin (Sus scrofa) [25], on Tubulin (Sus scrofa) [26] and in the data set on Plasmodium berghei [27] was “inactive” in each case.
